According to ChEMBL document CHEMBL1770123, “SPF32629A and SPF32629B: enantioselective synthesis, determination of absolute configuration, cytotoxicity and antibacterial evaluation” (Eur J Med Chem, 2011):
In brackets after ≈: the same amount, converted by molar mass. Activity calls are given as the source filed them. The calls are words filed in the database; no cut-off is given here.

Assays:
Bacillus subtilis [1] = test: Antimicrobial activity against Bacillus subtilis at 500 ug/disc after 24 hrs by disc diffusion method; format: functional
Klebsiella pneumoniae [2] = test: Antimicrobial activity against Klebsiella pneumoniae at 500 ug/disc after 24 hrs by disc diffusion method; format: functional
Staphylococcus aureus [3] = test: Antimicrobial activity against Staphylococcus aureus at 500 ug/disc after 24 hrs by disc diffusion method; format: functional
In short: (§1)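 Disc diffusion on 2.4% Mueller-Hinton agar inoculated with the strain. Paper discs 6 mm across were loaded with test compound and placed on the agar. Plates were incubated at 37 °C for 24 h. Read-out was the diameter of the inhibition zone in mm.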

Escherichia coli [4] = test: Antimicrobial activity against Escherichia coli at 500 ug/disc after 24 hrs by disc diffusion method; format: functional
A549 [5] = test: Cytotoxicity against human A549 cells assessed as cell death at 10 ug after 48 hrs by MTT assay; format: functional
In short: (§2)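 A549 cells were grown in DMEM with 2 mmol L-glutamine, 10% FBS, penicillin (50 IU/mL) and streptomycin, at 37 °C and 5% CO2. 1×10^4 cells/well were plated and treated 24 h later with compound diluted in medium for 48 h. Controls were DMSO-matched and untreated wells. MTT 0.4 mg/mL in PBS was added for 4 h in the dark, then DMSO for 4 h. A540 was read and reported as % live cells relative to untreated.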

Staphylococcus aureus [6] = test: Antimicrobial activity against methicillin-resistant Staphylococcus aureus strain 4 TB5G at 1000 ug/disc after 24 hrs by disc diffusion method; format: functional; in short: as §1
Bacillus subtilis [7] = test: Antimicrobial activity against Bacillus subtilis at 1000 ug/disc after 24 hrs by disc diffusion method; format: functional
A549 [8] = test: Cytotoxicity against human A549 cells assessed as cell death at 2 ug after 48 hrs by MTT assay; format: functional; in short: as §2
Escherichia coli [9] = test: Antimicrobial activity against Escherichia coli at 1000 ug/disc after 24 hrs by disc diffusion method; format: functional
Staphylococcus aureus [10] = test: Antimicrobial activity against methicillin-resistant Staphylococcus aureus strain 1 TB3G at 1000 ug/disc after 24 hrs by disc diffusion method; format: functional; in short: as §1
Listeria monocytogenes [11] = test: Antimicrobial activity against Listeria monocytogenes at 1000 ug/disc after 24 hrs by disc diffusion method; format: functional
Staphylococcus aureus [12] = test: Antimicrobial activity against Staphylococcus aureus at 1000 ug/disc after 24 hrs by disc diffusion method; format: functional
A549 [13] = test: Cytotoxicity against human A549 cells assessed as cell death at 1 ug after 48 hrs by MTT assay; format: functional; in short: as §2
[14] = Inhibition of human elastase
A549 [15] = test: Cytotoxicity against human A549 cells after 48 hrs by MTT assay; format: functional, cell-based; details: A549, 48 h
In short: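 A549 cells were kept in DMEM with 2 mM L-glutamine, 10% FBS, penicillin 50 IU/mL and streptomycin at 37 °C under 5% CO2. 1×10^4 cells per well were treated 24 h after seeding with compounds diluted in medium for 48 h. MTT (0.4 mg/mL in PBS) was added for 4 h in the dark, formazan was dissolved in DMSO for 4 h and absorbance read at 540 nm. Viability was expressed as % of untreated cells, and IC50 was derived.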

[16] = system: Staphylococcus epidermidis; test: Antimicrobial activity against Staphylococcus epidermidis at 1000 ug/disc after 24 hrs by disc diffusion method; format: functional; details: read-out: DIZ
Klebsiella pneumoniae [17] = test: Antimicrobial activity against Klebsiella pneumoniae at 1000 ug/disc after 24 hrs by disc diffusion method; format: functional
Salmonella typhimurium [18] = test: Antimicrobial activity against Salmonella Typhimurium at 1000 ug/disc after 24 hrs by disc diffusion method; format: functional, Salmonella enterica subsp. enterica serovar Typhimurium; details: Salmonella enterica, read-out: DIZ
Staphylococcus aureus [19] = test: Antimicrobial activity against methicillin-resistant Staphylococcus aureus strain 4 TB5G at 500 ug/disc after 24 hrs by disc diffusion method; format: functional; in short: as §1
A549 [20] = test: Cytotoxicity against human A549 cells assessed as cell death at 25 ug after 48 hrs by MTT assay; format: functional; in short: as §2
Salmonella typhimurium [21] = test: Antimicrobial activity against Salmonella Typhimurium at 500 ug/disc after 24 hrs by disc diffusion method; format: functional, Salmonella enterica subsp. enterica serovar Typhimurium; details: Salmonella enterica, read-out: DIZ
Chymase = target: T1, Chymase (Homo sapiens, UniProt P23946); test: Inhibition of human chymase
T1 sequence (P23946 whole entry): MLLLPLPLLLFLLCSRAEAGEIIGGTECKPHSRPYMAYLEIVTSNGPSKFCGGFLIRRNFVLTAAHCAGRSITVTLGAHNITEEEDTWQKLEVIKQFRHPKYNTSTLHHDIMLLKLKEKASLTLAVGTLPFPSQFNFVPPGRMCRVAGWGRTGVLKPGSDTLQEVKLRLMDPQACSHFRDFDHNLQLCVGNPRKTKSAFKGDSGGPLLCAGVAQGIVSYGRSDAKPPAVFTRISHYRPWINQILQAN

Staphylococcus aureus [22] = test: Antimicrobial activity against methicillin-resistant Staphylococcus aureus strain 1 TB3G at 500 ug/disc after 24 hrs by disc diffusion method; format: functional; in short: as §1
A549 [23] = test: Cytotoxicity against human A549 cells assessed as cell death at 5 ug after 48 hrs by MTT assay; format: functional; in short: as §2
Staphylococcus aureus [24] = test: Antimicrobial activity against methicillin-resistant Staphylococcus aureus strain 2 TB4G at 1000 ug/disc after 24 hrs by disc diffusion method; format: functional; in short: as §1
[25] = system: Staphylococcus epidermidis; test: Antimicrobial activity against Staphylococcus epidermidis at 500 ug/disc after 24 hrs by disc diffusion method; format: functional
Staphylococcus aureus [26] = test: Antimicrobial activity against methicillin-resistant Staphylococcus aureus strain 2 TB4G at 500 ug/disc after 24 hrs by disc diffusion method; format: functional; in short: as §1
Listeria monocytogenes [27] = test: Antimicrobial activity against Listeria monocytogenes at 500 ug/disc after 24 hrs by disc diffusion method; format: functional
Bacillus subtilis [28] = test: Antimicrobial activity against Bacillus subtilis after 24 hrs by microdilution method; format: functional
In short: (§3)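 Growth was judged by turbidity, and the MIC was taken as the minimum concentration giving the lowest growth. Amikacin served as reference.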

Escherichia coli [29] = test: Antimicrobial activity against Escherichia coli after 24 hrs by microdilution method; format: functional; in short: as §3
Salmonella typhimurium [30] = test: Antimicrobial activity against Salmonella Typhimurium after 24 hrs by microdilution method; format: functional, Salmonella enterica subsp. enterica serovar Typhimurium; details: Salmonella enterica; in short: as §3
Staphylococcus aureus [31] = test: Antimicrobial activity against Staphylococcus aureus after 24 hrs by microdilution method; format: functional; in short: as §3
[32] = system: Staphylococcus epidermidis; test: Antimicrobial activity against Staphylococcus epidermidis after 24 hrs by microdilution method; format: functional; in short: as §3
Staphylococcus aureus [33] = test: Antimicrobial activity against methicillin-resistant Staphylococcus aureus strain 4 TB5G after 24 hrs by microdilution method; format: functional
In short: (§4)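 Growth was judged by turbidity. The MIC was taken as the lowest concentration giving the lowest growth.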

Listeria monocytogenes [34] = test: Antimicrobial activity against Listeria monocytogenes after 24 hrs by microdilution method; format: functional; in short: as §3
Klebsiella pneumoniae [35] = test: Antimicrobial activity against Klebsiella pneumoniae after 24 hrs by microdilution method; format: functional; in short: as §3
Staphylococcus aureus [36] = test: Antimicrobial activity against methicillin-resistant Staphylococcus aureus strain 1 TB3G after 24 hrs by microdilution method; format: functional; in short: as §4
Staphylococcus aureus [37] = test: Antimicrobial activity against methicillin-resistant Staphylococcus aureus strain 2 TB4G after 24 hrs by microdilution method; format: functional; in short: as §4

Structure (SMILES): CC(C)CC(=O)OC(c1ccccc1)c1cc(O)cc(=O)[nH]1 (racemic)
- diameter of the inhibition zone (DIZ) (Bacillus subtilis [1]): inactive
- diameter of the inhibition zone (DIZ) (Klebsiella pneumoniae [2]): inactive
- diameter of the inhibition zone (DIZ) (Staphylococcus aureus [3]): inactive
- diameter of the inhibition zone (DIZ) (Escherichia coli [4]): inactive
- Activity (A549 [5]): 50.21%
- diameter of the inhibition zone (DIZ) (Staphylococcus aureus [6]): inactive
- diameter of the inhibition zone (DIZ) (Bacillus subtilis [7]): inactive
- Activity (A549 [8]): 25.54%
- diameter of the inhibition zone (DIZ) (Escherichia coli [9]): inactive
- diameter of the inhibition zone (DIZ) (Staphylococcus aureus [10]): inactive
- diameter of the inhibition zone (DIZ) (Listeria monocytogenes [11]): inactive
- diameter of the inhibition zone (DIZ) (Staphylococcus aureus [12]): inactive
- Activity (A549 [13]): 8.22%
- IC50 [14]: 4.9 mg/L (≈ 16.3 µM)
- IC50 (A549 [15]): 28 µM
- zone of inhibition at 1000 µg/disc [16]: 9 mm
- diameter of the inhibition zone (DIZ) (Klebsiella pneumoniae [17]): inactive
- zone of inhibition at 1000 µg/disc (Salmonella typhimurium [18]): 13 mm
- diameter of the inhibition zone (DIZ) (Staphylococcus aureus [19]): inactive
- Activity (A549 [20]): 74.02%
- zone of inhibition at 500 µg/disc (Salmonella typhimurium [21]): 7 mm
- IC50 (Chymase): 0.83 µM
- diameter of the inhibition zone (DIZ) (Staphylococcus aureus [22]): inactive
- Activity (A549 [23]): 37.22%
- diameter of the inhibition zone (DIZ) (Staphylococcus aureus [24]): inactive
- diameter of the inhibition zone (DIZ) [25]: inactive
- diameter of the inhibition zone (DIZ) (Staphylococcus aureus [26]): inactive
- diameter of the inhibition zone (DIZ) (Listeria monocytogenes [27]): inactive

Structure (SMILES): CC(C)CC(=O)OC(c1ccccc1)c1cc(O)c(C(=O)O)c(=O)[nH]1 (racemic)
- zone of inhibition at 500 µg/disc (Bacillus subtilis [1]; read-out: DIZ): 7 mm
- zone of inhibition at 500 µg/disc (Klebsiella pneumoniae [2]; read-out: DIZ): 12 mm
- zone of inhibition at 500 µg/disc (Staphylococcus aureus [3]; read-out: DIZ): 7 mm
- MIC (Bacillus subtilis [28]): 25 mg/L (≈ 72.4 µM)
- MIC (Escherichia coli [29]): 50 mg/L (≈ 145 µM)
- MIC (Salmonella typhimurium [30]): > 100 mg/L
- zone of inhibition at 500 µg/disc (Escherichia coli [4]; read-out: DIZ): 8 mm
- Activity (A549 [5]): 71.07%
- zone of inhibition at 1000 µg/disc (Staphylococcus aureus [6]; read-out: DIZ): 12 mm
- zone of inhibition at 1000 µg/disc (Bacillus subtilis [7]; read-out: DIZ): 13 mm
- Activity (A549 [8]): 21.53%
- zone of inhibition at 1000 µg/disc (Escherichia coli [9]; read-out: DIZ): 15 mm
- zone of inhibition at 1000 µg/disc (Staphylococcus aureus [10]; read-out: DIZ): 10 mm
- MIC (Staphylococcus aureus [31]): > 100 mg/L
- zone of inhibition at 1000 µg/disc (Listeria monocytogenes [11]; read-out: DIZ): 20 mm
- zone of inhibition at 1000 µg/disc (Staphylococcus aureus [12]; read-out: DIZ): 15 mm
- Activity (A549 [13]): 7.07%
- IC50 [14]: 4.5 mg/L (≈ 13 µM)
- IC50 (A549 [15]): 11 µM
- zone of inhibition at 1000 µg/disc [16]: 17 mm
- zone of inhibition at 1000 µg/disc (Klebsiella pneumoniae [17]; read-out: DIZ): 21 mm
- MIC [32]: > 100 mg/L
- zone of inhibition at 1000 µg/disc (Salmonella typhimurium [18]): 20 mm
- zone of inhibition at 500 µg/disc (Staphylococcus aureus [19]; read-out: DIZ): 6 mm
- Activity (A549 [20]): 81.53%
- MIC (Staphylococcus aureus [33]): > 100 mg/L
- zone of inhibition at 500 µg/disc (Salmonella typhimurium [21]): 9 mm
- MIC (Listeria monocytogenes [34]): 50 mg/L (≈ 145 µM)
- MIC (Klebsiella pneumoniae [35]): 50 mg/L (≈ 145 µM)
- IC50 (Chymase): 1.22 µM
- zone of inhibition at 500 µg/disc (Staphylococcus aureus [22]; read-out: DIZ): 5 mm
- Activity (A549 [23]): 44%
- zone of inhibition at 1000 µg/disc (Staphylococcus aureus [24]; read-out: DIZ): 12 mm
- MIC (Staphylococcus aureus [36]): > 100 mg/L
- zone of inhibition at 500 µg/disc ([25]; read-out: DIZ): 8 mm
- zone of inhibition at 500 µg/disc (Staphylococcus aureus [26]; read-out: DIZ): 7 mm
- MIC (Staphylococcus aureus [37]): > 100 mg/L
- zone of inhibition at 500 µg/disc (Listeria monocytogenes [27]; read-out: DIZ): 11 mm
